The subject of series [1] is Mycobacterium tuberculosis. In words: Antimycobacterial activity against Mycobacterium tuberculosis H37Rv ATCC 27294 by agar dilution method. The format is functional. The gist of the method:
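Growth of M. tuberculosis H37Rv (ATCC27294) on agar dilution. Compounds at 50 to 0.78 μg/ml in duplicate. MIC taken as the lowest concentration giving complete growth inhibition. Isoniazid, ethambutol and ofloxacin served as references.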

A further series has as its system Staphylococcus aureus. Put plainly: Antibacterial activity against Staphylococcus aureus at 50 to 100 ug/ml by cup plate agar diffusion method. The format is functional. The essentials: (§1)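 Tested at 50 and 100 μg/ml by cup-plate agar diffusion against E. coli, P. aeruginosa, S. aureus and B. subtilis.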
Series [2] is described as follows: Cytotoxicity against mouse RAW264.7 cells assessed as growth inhibition at 100 uM after 72 hrs by MTT assay relative to control. The following applies: read-out: GI. The class given is cell-based. The gist of the method: (§2)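 RAW 264.7 mouse macrophage line exposed to compound at 100 and 50 μM for 72 h. Viability by MTT conversion to formazan. Reported as per cent inhibition.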
(Tetrazolium dyes change colour on reduction, which living cells bring about.)

A short description of series [3]: Inhibition of Mycobacterium tuberculosis His6-tagged InhA expressed in Escherichia coli BL21 (DE3) assessed as decrease in NADH oxidation to NAD+ using 2-trans-decenoyl-CoA as substrate preincubated for 2 hrs followed by substrate and NADH addition measured for 1 min by spectrophotometric method. The essentials:
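Recombinant MTB InhA purified from E. coli. NADH oxidation during DD-CoA reduction read spectrophotometrically, with fixed non-saturating NADH and DD-CoA in 1% DMSO. IC50, the concentration halving enzyme velocity, determined for compounds giving over 50% inhibition at 10 μM.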

A further series concerns Bacillus subtilis. Put plainly: Antibacterial activity against Bacillus subtilis at 50 to 100 ug/ml by cup plate agar diffusion method. The class given is functional. The gist of the method: as §1
Series [4] can be described thus: Cytotoxicity against mouse RAW264.7 cells assessed as growth inhibition at 50 uM after 72 hrs by MTT assay relative to control. The format is cell-based. The following applies: read-out: GI. The gist of the method: as §2
Series [5] concerns Mycobacterium tuberculosis. In words: Inhibition of Mycobacterium tuberculosis His6-tagged InhA expressed in Escherichia coli BL21 (DE3) assessed as decrease in NADH oxidation to NAD+ at 10 uM using 2-trans-decenoyl-CoA as substrate preincubated for 2 hrs followed by substrate and NADH addition measured for 1 min by spectrophotometric method relative to control. The essentials:
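Recombinant MTB InhA expressed in E. coli and purified. DD-CoA reduction followed spectrophotometrically as NADH oxidation to NAD+. Fixed non-saturating NADH and DD-CoA, 1% DMSO. Compound at 10 μM; per cent inhibition relative to a no-inhibitor control, which set the maximal rate.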

Another series concerns Escherichia coli. Put plainly: Antibacterial activity against Escherichia coli at 50 to 100 ug/ml by cup plate agar diffusion method. The format is functional. The gist of the method:
as §1

Another series relates to Pseudomonas aeruginosa. In words: Antibacterial activity against Pseudomonas aeruginosa at 50 to 100 ug/ml by cup plate agar diffusion method. The format is functional. The essentials:
as §1
A general note: In agar diffusion tests the substance spreads into inoculated agar from a disc or well.

Series [6] deals with Mycobacterium tuberculosis. In words: Antimycobacterial activity against Mycobacterium tuberculosis H37Rv-GFP infected in mouse RAW264.7 cells after 5 days by confocal microscopic method. The class given is functional, cell-based. The following applies: RAW264.7, 120 h. The gist of the method: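 Intracellular M. tuberculosis in mouse macrophages. After initial screening at 0.1, 1 and 10 µg/ml, six doses between 0.1 and 1.0 µg/ml were tested to derive IC50.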

In series [7] the test system is Mycobacterium tuberculosis. In words: Antimycobacterial activity against Mycobacterium tuberculosis H37Rv-GFP infected in mouse RAW264.7 cells assessed as growth inhibition at 1 ug/ml after 5 days by confocal microscopic method. The format is functional, cell-based. The gist of the method:
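Intracellular M. tuberculosis in mouse macrophages. Initial screen at 0.1, 1 and 10 µg/ml.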

The test system of series [8] is Mycobacterium tuberculosis. In words: Stabilization of Mycobacterium tuberculosis InhA assessed as change in melting temperature by sypro orange dye-based differential scanning fluorimetry. The essentials: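 Differential scanning fluorimetry of InhA with ligand versus native protein. Heated from 25 °C to 95 °C in 0.1 °C steps with SYPRO Orange. Tm shift taken relative to native protein.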
Background: Differential scanning fluorimetry follows unfolding on heating by fluorescence.

The results in this text go back to ChEMBL document CHEMBL4002632, “Development of gallic acid formazans as novel enoyl acyl carrier protein reductase inhibitors for the treatment of tuberculosis” (Bioorg Med Chem Lett, 2017).

Structures are written as SMILES. pIC50: −log10 of the molar value. Values after ≈ are worked out from the molar mass of the structure shown. Active and inactive are the calls of the source. The calls are words filed in the database; no cut-off is given here.

As usually defined, the MIC is the lowest concentration that inhibits growth of the organism. Consider `CC[C@@H](CO)NCCN[C@@H](CC)CO` [ETHAMBUTOL], for which, in [1], the MIC is 7.64 µM (≈ 1.56 µg/mL).

Usually pIC50 stands for −log10 of the IC50, conventionally taken in molar units. As to `O=C(N/N=C(/N=N/c1ccccc1[N+](=O)[O-])c1ccccc1)c1cc(O)c(O)c(O)c1`, the result in the series with Staphylococcus aureus, with Bacillus subtilis, in the series on Escherichia coli and with Pseudomonas aeruginosa was inactive. Besides, the inhibition at 72 h, 100 µM in series [2] came to 5.43%. For the same molecule, the pIC50 in series [3] is 5.07. Moreover, in series [4], the inhibition at 72 h, 50 µM turned out to be 2.11%. Further, in [5], the inhibition came to 62.3%. This molecule also had a minimal inhibitory concentration (MIC) in series [1] of 14.8 µM (≈ 6.26 µg/mL).

Regarding `O=C(N/N=C(/N=N/c1ccccc1Cl)c1ccccc1)c1cc(O)c(O)c(O)c1`, the outcome in the series with Staphylococcus aureus, with Bacillus subtilis, in the series on Escherichia coli and with Pseudomonas aeruginosa was inactive. For the same molecule, the inhibition at 72 h, 100 µM in series [2] came to 32.6%. In addition, in series [3], the pIC50 is 5.04. The inhibition at 72 h, 50 µM in series [4] worked out at 24.5%. Moreover, the inhibition in series [5] was found to be 57.1%. In [1], the minimum inhibitory concentration (MIC) came out at 15.2 µM (≈ 6.25 µg/mL).

With `O=C(N/N=C(/N=N/c1ccc([N+](=O)[O-])cc1)c1ccccc1)c1cc(O)c(O)c(O)c1`, the outcome in the series with Staphylococcus aureus, in the series on Bacillus subtilis, in the series with Escherichia coli and in the series on Pseudomonas aeruginosa was inactive. Moreover, in series [2], the inhibition at 72 h, 100 µM is 34.6%. Further, the negative logarithm of the IC50 (pIC50) in series [3] is 5.09. Also, the inhibition at 72 h, 50 µM in series [4] is 11.1%. Further, the inhibition in series [5] was found to be 57.1%. The molecule further displayed an MIC in [1] of 7.42 µM (≈ 3.13 µg/mL).

On to `COc1ccccc1/N=N/C(=N/NC(=O)c1cc(O)c(O)c(O)c1)c1ccccc1`, for which the result in the series on Staphylococcus aureus, in the series on Bacillus subtilis, in the series on Escherichia coli and with Pseudomonas aeruginosa was inactive. Moreover, in series [2], the inhibition at 72 h, 100 µM was found to be 52.7%. For the same molecule, the pIC50 in series [3] is 5.18. Besides, the inhibition at 72 h, 50 µM in series [4] came out at 46.5%. The inhibition in [5] came to 71.7%. In addition, in series [1], the MIC came out at 4 µM (≈ 1.63 µg/mL).

In [1], `NNC(=O)c1ccncc1` [ISONIAZID] gave a minimum inhibitory concentration (MIC) of 0.72 µM (≈ 0.0987 µg/mL).

In series [1], `CC1COc2c(N3CCN(C)CC3)c(F)cc3c(=O)c(C(=O)O)cn1c23` (stereo not given) [OFLOXACIN] returned an MIC of 2.16 µM (≈ 0.781 µg/mL).

In general, IC50 refers to the concentration needed to halve the response being measured. Consider `COc1ccc(/N=N/C(=N/NC(=O)c2cc(O)c(O)c(O)c2)c2ccccc2)cc1`, for which the outcome in the series on Staphylococcus aureus, with Bacillus subtilis, in the series on Escherichia coli and with Pseudomonas aeruginosa was inactive. In addition, the inhibition at 72 h, 100 µM in series [2] turned out to be 15%. Further, the pIC50 in series [3] was 5.24. Besides, the inhibition at 72 h, 50 µM in series [4] came to 4.51%. Also, the inhibition in [5] came to 69.3%. Also, in series [1], the MIC was determined as 1.92 µM (≈ 0.781 µg/mL). The same molecule returned a concentration for half-maximal inhibition (IC50) in series [6] of 0.56 µg/mL (≈ 1.38 µM). In addition, the “growth inhibition (GI)” value in [7] was “Active”.

Consider `O=C(N/N=C(/N=N/c1ccccc1)c1ccccc1)c1cc(O)c(O)c(O)c1`, for which the outcome in the series with Staphylococcus aureus, with Bacillus subtilis, in the series on Escherichia coli and in the series on Pseudomonas aeruginosa was inactive. In [2], the inhibition at 72 h, 100 µM stood at 41.4%. For the same molecule, in series [4], the inhibition at 72 h, 50 µM came out at 13.6%. The inhibition in series [5] amounted to 42.2%. The MIC in series [1] was 38.1 µM (≈ 14.3 µg/mL).

On to `Cc1ccccc1/N=N/C(=N/NC(=O)c1cc(O)c(O)c(O)c1)c1ccccc1`, for which the outcome with Staphylococcus aureus, with Bacillus subtilis, in the series on Escherichia coli and with Pseudomonas aeruginosa was inactive. Further, the inhibition at 72 h, 100 µM in series [2] was determined as 41.5%. The negative logarithm of the IC50 (pIC50) in series [3] is 5.48. The inhibition at 72 h, 50 µM in [4] was 32.7%. Moreover, the inhibition in series [5] is 81.4%. In [1], this molecule gave an MIC of 15.4 µM (≈ 6.01 µg/mL).

For the molecule `O=C(N/N=C(/N=N/c1ccc(F)cc1)c1ccccc1)c1cc(O)c(O)c(O)c1`, the outcome in the series with Staphylococcus aureus, in the series on Bacillus subtilis, with Escherichia coli and in the series on Pseudomonas aeruginosa was inactive. The inhibition at 72 h, 100 µM in series [2] turned out to be 23.7%. Besides, the pIC50 in [3] is 5.47. The inhibition at 72 h, 50 µM in [4] amounted to 11.8%. Further, the inhibition in series [5] is 87.1%. Besides, inhibition of growth in series [1] (MIC) required 1.98 µM (≈ 0.78 µg/mL). Moreover, in [6], the concentration for half-maximal inhibition (IC50) is 0.62 µg/mL (≈ 1.57 µM). Moreover, in [7], the “growth inhibition (GI)” value was “Active”.

As a reminder, the ΔTm is the shift of the melting midpoint relative to a reference. As to `O=C(N/N=C(/N=N/c1ccc(Cl)cc1Cl)c1ccccc1)c1cc(O)c(O)c(O)c1`, the result in the series with Staphylococcus aureus, with Bacillus subtilis, with Escherichia coli and in the series with Pseudomonas aeruginosa was inactive. Also, in [2], the inhibition at 72 h, 100 µM was 21.5%. For the same molecule, the pIC50 in series [3] was 5.28. For the same molecule, in [8], the ΔTm came to 2.8 °C. Besides, the inhibition at 72 h, 50 µM in [4] was 12.1%. The inhibition in [5] was determined as 73.2%. In series [1], this molecule gave an MIC of 1.75 µM (≈ 0.78 µg/mL). The IC50 in series [6] was determined as 0.35 µg/mL (≈ 0.786 µM). Besides, the “growth inhibition (GI)” value in series [7] is “Active”.
